The EternaBench riboswitch data

System: MS2 coat protein
Test: apparent Kd, MS2 coat protein; higher = weaker binding; RNA-MaP array; FMN 200 µM where present
Method in brief: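 Stalled E. coli RNA polymerase transcribed the designs on Illumina sequencing-chip clusters. SNAP-549-labelled MS2 coat protein was titrated from 0.7 or 1.5 nM, doubling to 3 µM, without and then with constant ligand, in 100 mM Tris-HCl pH 7.5, 80 mM KCl, 4 mM MgCl2, BSA, DTT, yeast tRNA and Tween-20. Per-cluster binding curves were fitted to green signal normalised to red-channel RNA signal and control-cluster median Fmax. The apparent Kd is the median of the filtered fits.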

[1] = designed as: ON switch for flavin mononucleotide, no ligand
[2] = ligand present: flavin mononucleotide, designed as: ON switch for flavin mononucleotide
[3] = designed as: OFF switch for flavin mononucleotide, no ligand
[4] = ligand present: flavin mononucleotide, designed as: OFF switch for flavin mononucleotide

AUACCUUAUGAGAAGGCGAUCAUGAAACAUGAUCGAGGAUAUCAUGUAAACAUGAGGAUCACCCAUGUAUGGGUAUUAUGGUAU
apparent Kd [1]: 57.4 nM | apparent Kd [2]: 10.9 nM

AGUAGAUCAGGAUAUACAUGAAAGAUCAAAAUGUCCAAUCUACAUGAGGAUCACCCAUGUAGAAGGGAUCUACA
apparent Kd [3]: 17.1 nM | apparent Kd [4]: 23 nM

GGAAAACAUGAGGAUCACCCAUGUGAGGAUAUCGAUGUCCAAAAAGAAGUGCGGGACUCGAGAAGGCACUUGGA
apparent Kd [3]: 52.7 nM | apparent Kd [4]: 37.5 nM

AGAUCCUGAGUCAGGAUAUAGAGACGGUAGUCGGGCUAGAAGGGACAUGAGGAUCACCCAUGUGGGUUCGGGCC
apparent Kd [3]: 14.2 nM | apparent Kd [4]: 19.3 nM

AUAGGAUGAGGUGACGUACAUGAGGAUCACCCAUGUUUGACACAGGAUAUCCCGCGACUUGGUUUGGAGAAGGGUGGCAGACAA
apparent Kd [3]: 164 nM | apparent Kd [4]: 119 nM

AUGGAUAUCACAGGAUAUGAUAUGGAUACCAUAUCAGAAGGGUGAUCCAUCCUCUGUAAAUACAUGAGGAUCACCCAUGUGUCC
apparent Kd [1]: 15.6 nM | apparent Kd [2]: 15.6 nM

CGUGCGUAUGUGAGGAUAUGCUGGUCCUUGGAUCAGCAGAAGGCACAUGAGGAUCACCCAUGUGGUGUCGUACC
apparent Kd [3]: 262 nM | apparent Kd [4]: 44.1 nM

GUAUUUGAAGUAAGGAUAUGCCUCUGGAAACGGAGGUAGAAGGUACAUGAGGAUCACCCAUGUUUCUCUUUUGG
apparent Kd [3]: 16 nM | apparent Kd [4]: 23.3 nM

AAAACAUGAGGAUCACCCAUGUAAAGAUCGGUUAAUAAAAGUGAGGAUAUACUAAAUUUUAUAUAGUAGAAGGCACUGGGUACA
apparent Kd [1]: 22.9 nM | apparent Kd [2]: 30.1 nM

ACGAGACUCGUGAGGAUAUCGUGUUGUAAGCAGAUCGAGAAGGCACAUGAGGAUCACCCAUGUUUACUGCCACA
apparent Kd [3]: 17 nM | apparent Kd [4]: 21.9 nM

UCAUUGAUUGUGAGGAUAUCGAUGUGAUGGUUUGUCGAGAAGGCACAUGAGGAUCACCCAUGUUUGUUUGGGCU
apparent Kd [3]: 494 nM | apparent Kd [4]: 253 nM

CAGUACUGAGGAUAUACAUGAGGAUCACCCAUGUGUUCCAGCUAGGAAACUAGCAGAAGUAGAAGGCAGUACUG
apparent Kd [3]: 24.6 nM | apparent Kd [4]: 441 nM

CGCACUAUACAUGAGGAUCACCCAUGUAAUUAUGAGAUAGUCAGAAGGCAUUAUUAGUGAUUUAAUGAGGAUAUGAAUAGUGCG
apparent Kd [1]: 79.8 nM | apparent Kd [2]: 11.2 nM

AAACAUGUCCGAGGAUAUCUGGAAACAUUUCCAAGAGAAGGCGGACAUGAGGAUCACCCAUGUCUCUCCUCAUCAAAUCCAAGA
apparent Kd [3]: 8 nM | apparent Kd [4]: 77.4 nM

CCAGAGAUAUGAGGAUAUCGAGUGGAAUACACUCGAGAAGGCAUGUGAAAACAUGAGGAUCACCCAUGUAUGAUCUACUCUGGA
apparent Kd [1]: 52.2 nM | apparent Kd [2]: 24.4 nM

GGAGAGCAAGGAUAUACAUGAGGAUCACCCAUGUACGGUCAUUUGGGCAUGUCUGUAAGUAGAAGGUGUUUUGG
apparent Kd [3]: 45.2 nM | apparent Kd [4]: 58.5 nM

GUUUAGUGAGGAUAUGUGGCUUCGAUCGUGCGCGUUCGGCUACAGAAGGCACAUGAGGAUCACCCAUGUUCCUC
apparent Kd [3]: 445 nM | apparent Kd [4]: 704 nM

AAAAGGUCAGGAUAUACAAAAAAAAAAAAAAAAAAAAAAAAGUAGAAGGGACAUGAGGAUCACCCAUGUGAAAA
apparent Kd [3]: 86.1 nM | apparent Kd [4]: 74 nM

AAGAGACAUCAGAAGGGAGCCCGCACGCGCGGCUCAGGAUAUGAGAUCUUAUGUAGUACGACAUGAGGAUCACCCAUGUCCGCG
apparent Kd [1]: 37.8 nM | apparent Kd [2]: 7.97 nM

GGUGCGUUUGUGAGGAUAUGCUGGUCCUUGGAUCAGCAGAAGGCACAUGAGGAUCACCCAUGUGGUGUCGGUCC
apparent Kd [3]: 416 nM | apparent Kd [4]: 37.6 nM

GGACGUCUCAUUAACAUGAGGAUCACCCAUGUCGAAAGACAUGAGGAUAUGGAUCCUAAUUGGAUCCAGAAGGCAUGGACGUCC
apparent Kd [1]: 98 nM | apparent Kd [2]: 582 nM

ACAUACUUUCGAGGAUAUCGGUGAUAUAUUUAACGAGAAGGCGAUAAAAGAUAUAAACUUAUAGACAUGAGGAUCACCCAUGUA
apparent Kd [1]: 27.4 nM | apparent Kd [2]: 27.1 nM

ACGGUGGUCACAGGAUAUCCGGCCCGCGUGCCUGGAGAAGGGUGACUCAGAACCACAUGAGGAUCACCCAUGUGCCUUACCGUA
apparent Kd [1]: 52.6 nM | apparent Kd [2]: 23.9 nM

ACAAAGAGCCAAGGAUAUACGUCGUCGAGCCCUCCCGUAGUGGCCAGCACAUGAGGAUCACCCAUGUAGAAGGUGGCUGUAGUC
apparent Kd [3]: 20.1 nM | apparent Kd [4]: 38.5 nM

GGAUAACAUGAGGAUCACCCAUGUACAUGGGUACAAGGAUAUGUAAAAUAAAACAAACAAACAGAAGGUGUAAAAA
apparent Kd [1]: 708 nM | apparent Kd [2]: 1450 nM

UGGUACUAGGGAGGAUAUGGGAAGAUACAUGAGGAUCACCCAUGUUUAAGAAUGCCGAGAGGCAACUAGAAGGACCUAGUACCU
apparent Kd [1]: 896 nM | apparent Kd [2]: 63.6 nM

AGGGUGUCGCUCAAUAACAUGAGGAUCACCCAUGUGCAUUAGAGAAGGGACCCGGGCGCGUGGAGUCAGGAUAUCUAUCUGCCA
apparent Kd [3]: 34.4 nM | apparent Kd [4]: 30 nM

GCACCUCUAUUUGAACCGAUACGAACAUGAGGAUCACCCAUGUAGGAUAUGCUAAAAGUUGUGUUGCAGAAGGACAUUUAGUGC
apparent Kd [3]: 10.7 nM | apparent Kd [4]: 10.5 nM

AGCUACGUUUCGUAGCAGUGUCAUCGAGAAGGCCUUAUUACAUGAGGAUCACCCAUGUAUGCAUGGGAGGAUAUCGAUGAUACA
apparent Kd [1]: 13.9 nM | apparent Kd [2]: 5.25 nM

GCGUUUACGGUUGACACUUAGCGAGAGGAUAUGGAAAACAAGACAUGAGGAUCACCCAUGUACUAUCAGAAGGCUCGAGUACGC
apparent Kd [1]: 8.65 nM | apparent Kd [2]: 5.29 nM

GGGUUCAUGUAAGGAUAUGUAUUGUUAAUCGGAGCAGAAGGUACAUGAGGAUCACCCAUGUCAACCUAGAGCAGGGCUUCUUAA
apparent Kd [3]: 23.7 nM | apparent Kd [4]: 45.2 nM

CUGUUUUUCGCAGGAUAUGCUCCUCCUUUAUUUGCAGAAGGGCGUUAAACAUGAGGAUCACCCAUGUAUGGUAAUGACUUUUUC
apparent Kd [3]: 20.6 nM | apparent Kd [4]: 67.8 nM

UCCUUCUGUUGAGGAUAUGUAAGACAGCGGCUGCUAUUACGGCACGCUGAUACAGAAGGCAACAUGAGGAUCACCCAUGUUCAA
apparent Kd [3]: 24.1 nM | apparent Kd [4]: 189 nM

UAACAUACAAAUAUACAUGAGGAUCACCCAUGUUUGUUGGGAAGAAGGGUAACUAUAUUACAUAUACAGGAUAUUUAACAUACU
apparent Kd [1]: 15.1 nM | apparent Kd [2]: 11.7 nM

GCAAUAGCAUGAGGAUAUGCUGGAGUUUAGACAGCAGAAGGCAUGUCAUAAGACAUGAGGAUCACCCAUGUAGUUACAAUGGCA
apparent Kd [1]: 26.9 nM | apparent Kd [2]: 11.3 nM

UCAUACUUUCGAGGAUAUCGGUUAACAUAUUAACGAGAAGGCGAUAUAUUGUUUAAUCUUAUAAACAUGAGGAUCACCCAUGUA
apparent Kd [1]: 33.9 nM | apparent Kd [2]: 25.4 nM
